Read-outs that look alike come from different tables or passages of the source. Where only a bound is given, the exact number is not on record here.

Common to all, as to type: biochemical
One assay has as its target HDAC5 (Homo sapiens, UniProt Q9UQL6). Nature of the assay: HDAC deacetylase homogenous fluorescence assay, HDAC5. A digest of the protocol:
(§1)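 Recombinant human enzyme (HDAC5, 8, 9 baculovirus-expressed) incubated with serially diluted test compound over a 12-point titration. Substrate: trifluoroacetylated AMC-K(TFA)GL. Peptidase development releases MCA, read at ex 355/em 460 nm. Activity normalised to plate controls. IC50 and SD by non-linear regression; Ki by Cheng-Prusoff, Ki = IC50/(1+[S]/Km).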

A further assay has as its target HDAC1 (Homo sapiens, UniProt Q13547). Kind of assay: HDAC deacetylase homogenous fluorescence assay, HDAC1. In outline:
(§2)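 Baculovirus-expressed recombinant human enzyme (HDAC3 as HDAC3/N-CoR2 complex) incubated with serially diluted test compound over a 12-point titration. Substrate: acetylated AMC-K(Ac)GL. Deacetylated product cleaved by lysine peptidase to free MCA, read at ex 355/em 460 nm. Data normalised to control plate by plate. IC50 and SD from non-linear regression; Ki via Cheng-Prusoff, Ki = IC50/(1+[S]/Km).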

A further assay addresses HDAC9 (Homo sapiens, UniProt Q9UKV0). Kind of assay: HDAC deacetylase homogenous fluorescence assay, HDAC9. In outline:
as §1

The target of the next assay is HDAC2 (Homo sapiens, UniProt Q92769). Kind of assay: HDAC deacetylase homogenous fluorescence assay, HDAC2. To be noted: for Ki: read-out: HDAC2 Ki, converted from IC50 using Cheng-Prusoff equation. In outline:
as §2

A further assay deals with T1, HDAC11 (Homo sapiens, UniProt Q96DB2).
T1 sequence (Q96DB2 1-347): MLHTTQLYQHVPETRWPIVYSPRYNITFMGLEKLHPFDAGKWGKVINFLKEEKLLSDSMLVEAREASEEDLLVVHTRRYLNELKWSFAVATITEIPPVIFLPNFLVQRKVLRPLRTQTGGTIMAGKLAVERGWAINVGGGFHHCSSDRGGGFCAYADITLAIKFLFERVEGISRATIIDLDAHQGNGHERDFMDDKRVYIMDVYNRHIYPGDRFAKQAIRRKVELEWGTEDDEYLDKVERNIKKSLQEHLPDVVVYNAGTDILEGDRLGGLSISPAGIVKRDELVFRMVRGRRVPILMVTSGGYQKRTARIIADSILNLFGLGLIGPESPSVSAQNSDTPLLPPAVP
Kind of assay: HDAC deacetylase homogenous fluorescence assay, HDAC11.

In the next assay the target is T2, HDAC8 (Homo sapiens, UniProt Q9BY41).
T2 sequence (Q9BY41 1-377): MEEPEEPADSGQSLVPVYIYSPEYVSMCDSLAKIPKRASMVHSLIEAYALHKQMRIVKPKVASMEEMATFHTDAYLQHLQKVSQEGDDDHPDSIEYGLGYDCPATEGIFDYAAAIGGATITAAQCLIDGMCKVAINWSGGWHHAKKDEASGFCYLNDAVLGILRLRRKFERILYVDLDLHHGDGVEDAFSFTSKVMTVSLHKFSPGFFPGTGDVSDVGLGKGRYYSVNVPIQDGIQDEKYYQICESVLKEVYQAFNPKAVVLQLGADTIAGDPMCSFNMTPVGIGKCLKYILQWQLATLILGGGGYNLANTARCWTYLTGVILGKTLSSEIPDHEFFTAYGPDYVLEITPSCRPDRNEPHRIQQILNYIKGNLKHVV
Nature of the assay: HDAC deacetylase homogenous fluorescence assay, HDAC8. A digest of the protocol:
as §1

In a further assay the target is T3, HDAC10 (Homo sapiens, UniProt Q969S8).
T3 sequence (Q969S8 1-669): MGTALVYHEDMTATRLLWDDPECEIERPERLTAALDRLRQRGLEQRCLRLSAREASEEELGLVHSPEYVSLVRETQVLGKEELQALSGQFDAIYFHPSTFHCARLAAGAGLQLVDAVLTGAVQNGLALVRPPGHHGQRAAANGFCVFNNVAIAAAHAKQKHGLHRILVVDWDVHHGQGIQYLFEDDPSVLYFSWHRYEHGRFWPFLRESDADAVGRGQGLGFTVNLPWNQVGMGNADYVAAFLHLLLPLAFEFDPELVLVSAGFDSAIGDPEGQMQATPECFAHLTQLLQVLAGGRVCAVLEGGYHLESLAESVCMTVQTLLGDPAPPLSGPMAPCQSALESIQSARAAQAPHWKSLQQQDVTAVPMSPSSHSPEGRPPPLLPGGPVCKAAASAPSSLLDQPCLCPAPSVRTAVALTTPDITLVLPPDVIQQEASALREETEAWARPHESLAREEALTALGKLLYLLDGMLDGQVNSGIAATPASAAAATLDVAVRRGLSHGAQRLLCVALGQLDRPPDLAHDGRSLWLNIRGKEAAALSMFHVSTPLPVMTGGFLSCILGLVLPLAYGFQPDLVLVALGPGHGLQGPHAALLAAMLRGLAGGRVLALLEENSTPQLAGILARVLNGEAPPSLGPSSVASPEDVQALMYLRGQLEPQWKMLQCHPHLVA
Nature of the assay: HDAC deacetylase homogenous fluorescence assay, HDAC10. In outline:
as §2

The target of a further assay is HDAC3/N-CoR2 (Homo sapiens, UniProt O15379). Kind of assay: HDAC deacetylase homogenous fluorescence assay, HDAC3. In outline:
as §2

Where [1] appears, read: read-out: HDAC5 IC50, 12 point titration, trifluoroacetylated substrate.
The mark [2] stands for this setting: read-out: HDAC5 Ki, converted from IC50 using Cheng-Prusoff equation.
[3] abbreviates: read-out: HDAC1 IC50, 12 point titration, acetylated substrate.
The mark [4] stands for this setting: read-out: HDAC1 Ki, converted from IC50 using Cheng-Prusoff equation.
Setting [5] is: read-out: HDAC9 IC50, 12 point titration, trifluoroacetylated substrate.
[6] abbreviates: read-out: HDAC9 Ki, converted from IC50 using Cheng-Prusoff equation.
Where [7] appears, read: read-out: HDAC2 IC50, 12 point titration, acetylated substrate.
Setting [8] is: read-out: HDAC11 IC50, 12 point titration, trifluoroacetylated substrate.
Where [9] appears, read: read-out: HDAC8 IC50, 12 point titration, trifluoroacetylated substrate.
Where [10] appears, read: read-out: HDAC8 Ki, converted from IC50 using Cheng-Prusoff equation.
Setting [11] is: read-out: HDAC10 IC50, 12 point titration, acetylated substrate.
The mark [12] stands for this setting: read-out: HDAC3 IC50, 12 point titration, acetylated substrate.
Where [13] appears, read: read-out: HDAC3 Ki, converted from IC50 using Cheng-Prusoff equation.

HDAC2, sequence (Q92769 whole entry): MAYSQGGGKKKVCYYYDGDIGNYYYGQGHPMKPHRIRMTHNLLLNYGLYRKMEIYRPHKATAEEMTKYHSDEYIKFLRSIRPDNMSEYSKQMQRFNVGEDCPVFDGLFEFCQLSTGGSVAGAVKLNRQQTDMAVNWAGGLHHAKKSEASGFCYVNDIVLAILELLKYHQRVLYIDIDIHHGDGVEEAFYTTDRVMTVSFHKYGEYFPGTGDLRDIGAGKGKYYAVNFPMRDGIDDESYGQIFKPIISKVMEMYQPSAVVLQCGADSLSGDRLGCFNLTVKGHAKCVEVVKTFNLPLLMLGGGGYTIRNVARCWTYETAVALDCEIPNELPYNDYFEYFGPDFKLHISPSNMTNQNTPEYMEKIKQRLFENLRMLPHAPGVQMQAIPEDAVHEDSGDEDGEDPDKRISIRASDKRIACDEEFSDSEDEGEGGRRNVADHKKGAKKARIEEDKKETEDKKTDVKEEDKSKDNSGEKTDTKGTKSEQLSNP
HDAC5, sequence (Q9UQL6 whole entry): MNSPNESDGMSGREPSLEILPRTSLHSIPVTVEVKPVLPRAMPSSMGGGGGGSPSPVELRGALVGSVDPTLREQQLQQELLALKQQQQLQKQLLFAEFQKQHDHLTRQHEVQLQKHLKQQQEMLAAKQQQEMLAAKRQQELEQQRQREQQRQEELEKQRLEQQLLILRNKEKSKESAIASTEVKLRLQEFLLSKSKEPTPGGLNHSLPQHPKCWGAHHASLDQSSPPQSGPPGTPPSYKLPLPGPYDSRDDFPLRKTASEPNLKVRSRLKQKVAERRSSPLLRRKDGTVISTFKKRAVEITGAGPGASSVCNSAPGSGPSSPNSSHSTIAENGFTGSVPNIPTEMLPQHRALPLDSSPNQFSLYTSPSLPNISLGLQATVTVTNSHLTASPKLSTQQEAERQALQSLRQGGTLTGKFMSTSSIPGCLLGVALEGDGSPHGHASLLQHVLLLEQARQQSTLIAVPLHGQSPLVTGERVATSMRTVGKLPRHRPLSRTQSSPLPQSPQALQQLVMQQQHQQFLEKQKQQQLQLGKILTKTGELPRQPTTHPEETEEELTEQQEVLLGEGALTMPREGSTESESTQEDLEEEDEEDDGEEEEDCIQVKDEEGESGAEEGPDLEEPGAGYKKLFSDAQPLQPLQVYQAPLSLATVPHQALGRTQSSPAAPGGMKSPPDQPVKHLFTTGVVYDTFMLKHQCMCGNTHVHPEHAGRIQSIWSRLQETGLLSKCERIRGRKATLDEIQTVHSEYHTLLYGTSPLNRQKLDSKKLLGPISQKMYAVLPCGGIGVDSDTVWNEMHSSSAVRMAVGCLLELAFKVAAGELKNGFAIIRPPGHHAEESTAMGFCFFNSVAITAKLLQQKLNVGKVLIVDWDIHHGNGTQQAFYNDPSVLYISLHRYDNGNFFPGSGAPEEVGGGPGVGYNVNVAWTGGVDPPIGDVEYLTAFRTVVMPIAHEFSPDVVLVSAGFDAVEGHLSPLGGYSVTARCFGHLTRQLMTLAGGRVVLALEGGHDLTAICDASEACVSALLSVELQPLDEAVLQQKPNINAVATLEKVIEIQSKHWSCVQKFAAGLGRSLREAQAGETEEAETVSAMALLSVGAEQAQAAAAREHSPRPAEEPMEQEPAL
HDAC9, sequence (Q9UKV0 whole entry): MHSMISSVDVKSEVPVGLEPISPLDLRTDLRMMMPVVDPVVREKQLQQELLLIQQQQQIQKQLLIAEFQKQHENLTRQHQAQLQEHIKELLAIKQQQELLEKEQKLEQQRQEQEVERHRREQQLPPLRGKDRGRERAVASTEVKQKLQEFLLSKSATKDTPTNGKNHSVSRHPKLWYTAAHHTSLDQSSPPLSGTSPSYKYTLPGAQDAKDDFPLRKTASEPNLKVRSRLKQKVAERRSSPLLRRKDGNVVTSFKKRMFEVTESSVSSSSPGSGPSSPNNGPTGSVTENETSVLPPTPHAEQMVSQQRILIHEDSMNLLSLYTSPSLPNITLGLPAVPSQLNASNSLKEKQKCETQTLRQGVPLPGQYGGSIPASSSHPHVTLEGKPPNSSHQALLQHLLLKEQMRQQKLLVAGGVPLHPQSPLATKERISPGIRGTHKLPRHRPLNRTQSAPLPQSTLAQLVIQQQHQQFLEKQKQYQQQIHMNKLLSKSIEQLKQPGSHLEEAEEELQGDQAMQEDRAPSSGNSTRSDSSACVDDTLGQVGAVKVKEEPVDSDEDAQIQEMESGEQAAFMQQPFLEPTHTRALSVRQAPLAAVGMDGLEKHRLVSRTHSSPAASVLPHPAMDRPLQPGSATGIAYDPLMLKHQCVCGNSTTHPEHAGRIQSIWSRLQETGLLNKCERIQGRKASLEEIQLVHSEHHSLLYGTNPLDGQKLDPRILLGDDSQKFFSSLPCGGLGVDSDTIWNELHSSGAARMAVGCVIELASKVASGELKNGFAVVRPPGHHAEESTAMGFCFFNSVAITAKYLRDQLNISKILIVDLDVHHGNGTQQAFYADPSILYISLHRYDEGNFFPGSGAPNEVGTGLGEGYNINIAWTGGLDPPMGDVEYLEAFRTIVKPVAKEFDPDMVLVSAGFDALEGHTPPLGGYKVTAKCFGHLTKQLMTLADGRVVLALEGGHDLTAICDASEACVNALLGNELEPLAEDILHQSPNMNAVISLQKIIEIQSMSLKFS
HDAC1, sequence (Q13547 whole entry): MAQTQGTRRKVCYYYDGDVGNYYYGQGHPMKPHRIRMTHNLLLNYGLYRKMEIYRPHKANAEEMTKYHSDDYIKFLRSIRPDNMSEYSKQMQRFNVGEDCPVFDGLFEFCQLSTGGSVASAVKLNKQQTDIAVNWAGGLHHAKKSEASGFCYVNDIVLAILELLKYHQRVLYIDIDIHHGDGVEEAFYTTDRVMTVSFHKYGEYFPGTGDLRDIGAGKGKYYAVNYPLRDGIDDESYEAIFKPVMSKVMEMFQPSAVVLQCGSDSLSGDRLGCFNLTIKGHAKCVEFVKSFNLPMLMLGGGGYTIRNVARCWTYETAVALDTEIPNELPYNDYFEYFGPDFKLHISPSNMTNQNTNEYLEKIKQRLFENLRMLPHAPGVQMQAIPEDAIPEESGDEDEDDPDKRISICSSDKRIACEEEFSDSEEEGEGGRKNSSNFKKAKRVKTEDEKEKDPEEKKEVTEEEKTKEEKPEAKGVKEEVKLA
HDAC3/N-CoR2, sequence (O15379 whole entry): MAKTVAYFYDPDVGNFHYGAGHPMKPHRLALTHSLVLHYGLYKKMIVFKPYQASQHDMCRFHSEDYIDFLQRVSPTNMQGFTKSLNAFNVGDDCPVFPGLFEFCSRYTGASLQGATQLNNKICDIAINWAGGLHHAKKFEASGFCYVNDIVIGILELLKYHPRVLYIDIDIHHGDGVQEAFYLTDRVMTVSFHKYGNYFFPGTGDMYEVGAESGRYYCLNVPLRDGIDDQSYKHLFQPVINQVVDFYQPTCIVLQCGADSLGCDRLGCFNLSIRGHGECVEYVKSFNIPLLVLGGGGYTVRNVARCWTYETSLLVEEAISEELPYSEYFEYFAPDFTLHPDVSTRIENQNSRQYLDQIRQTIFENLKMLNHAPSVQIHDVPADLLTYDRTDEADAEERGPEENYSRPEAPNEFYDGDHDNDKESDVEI
HDAC3/N-CoR2, sequence (Q9Y618 395-489 partner limits assumed): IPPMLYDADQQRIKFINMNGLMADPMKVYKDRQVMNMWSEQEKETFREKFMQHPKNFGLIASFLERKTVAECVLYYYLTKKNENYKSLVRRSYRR

In general, IC50 refers to the concentration needed to halve the response being measured. As usually defined, the Ki is the equilibrium dissociation constant of an inhibitor or competing ligand from its target. Consider `OC[C@H]1O[C@H]([S-])[C@H](O)[C@@H](O)[C@@H]1O.[Au+]` [Aurothioglucose, 1-thio-D-glucopyronaose gold salt], for which the IC50 was 720 ± 500 nM on HDAC5 (setting [1]); 4400 ± 1100 nM at HDAC1 (setting [3]); 2800 ± 100 nM on HDAC9 (setting [5]); > 180000 nM at HDAC2 (setting [7]); > 180000 nM at HDAC11 (setting [8]); 1400 ± 300 nM at HDAC8 (setting [9]). Also, the IC50 turned out to be 4900 ± 1500 nM on HDAC10 (setting [11]) and 11500 ± 3200 nM on HDAC3/N-CoR2 (setting [12]). Further, the Ki at HDAC5 (setting [2]) worked out at 390 nM; on HDAC1 (setting [4]), 470 nM; at HDAC9 (setting [6]), 1190 nM; on HDAC8 (setting [10]), 1110 nM; on HDAC10 (read-out: HDAC10 Ki, converted from IC50 using Cheng-Prusoff equation) it was 2160 nM; at HDAC3/N-CoR2 (setting [13]), 1230 nM.
Regarding `COc1ccc2c(c1)CC[C@@H]1[C@@H]2CC[C@]2(C)[C@@H](NCCCCCCN3C(=O)C=CC3=O)CC[C@@H]12` [U-73122, 1-[6-[[(17beta)-3-methoxyestra-1,3,5([10])-trien-17-yl]amion]hexyl]-1H-pyrrole-2,5-dione], the IC50 at HDAC5 (setting [1]) is 10500 ± 7400 nM; on HDAC1 (setting [3]), 38400 ± 15500 nM; on HDAC9 (setting [5]), 29800 ± 5600 nM; on HDAC2 (setting [7]), > 100000 nM; at HDAC11 (setting [8]), > 180000 nM; at HDAC8 (setting [9]), 10900 ± 3100 nM. Besides, the IC50 on HDAC10 (setting [11]) was > 100000 nM; on HDAC3/N-CoR2 (setting [12]), 6200 ± 4000 nM. The Ki on HDAC5 (setting [2]) is 5680 nM; on HDAC1 (setting [4]), 4110 nM; on HDAC9 (setting [6]) it was 12700 nM; at HDAC8 (setting [10]), 8630 nM; at HDAC3/N-CoR2 (setting [13]), 660 nM.
Regarding `NC(N)=Nc1ccc2[nH]c3c(c2c1)C[C@@]1(O)[C@H]2Cc4ccc(O)c5c4[C@@]1(CCN2CC1CC1)[C@H]3O5` [GNTI, guanidinyl-naltrindole di-trifluoroacetate], the IC50 is 700 ± 100 nM at HDAC5 (setting [1]); 30200 ± 7300 nM at HDAC1 (setting [3]); 12300 ± 1700 nM on HDAC9 (setting [5]); 26200 ± 7600 nM on HDAC2 (setting [7]); > 180000 nM at HDAC11 (setting [8]); 2000 ± 400 nM on HDAC8 (setting [9]). Further, the IC50 was > 180000 nM on HDAC10 (setting [11]) and 22700 ± 3100 nM on HDAC3/N-CoR2 (setting [12]). Further, the Ki was found to be 380 nM at HDAC5 (setting [2]); 3240 nM on HDAC1 (setting [4]); 5230 nM at HDAC9 (setting [6]); 1480 nM on HDAC2; 1580 nM at HDAC8 (setting [10]); 2430 nM at HDAC3/N-CoR2 (setting [13]).
As for `O=c1c2ccccc2[se]n1-c1ccccc1` [Ebselen, 2-phenyl-1,2-benzisoselenazol-3(2H)-one], the IC50 on HDAC5 came to 780 ± 100 nM; at HDAC1, 1500 ± 400 nM; against HDAC9 it was 970 ± 500 nM; against HDAC2, 1400 ± 300 nM; on HDAC11 it was 22500 ± 2400 nM; at HDAC8 it was 350 ± 200 nM. Also, the IC50 against HDAC10 was found to be 950 ± 400 nM; on HDAC3/N-CoR2, 2100 ± 1500 nM. For the same molecule, the Ki at HDAC5 is 420 nM; on HDAC1 it was 150 nM; at HDAC2, 80 nM; on HDAC11 it was 4410 nM; at HDAC10 it was 420 nM; at HDAC3/N-CoR2, 230 nM.
As for `O=C1C(SCCO)=C(SCCO)C(=O)c2ccccc21` [NSC-95397, 2,3-bis[(2-Hydroxyethyl)thio]-1,4-naphthoquinone], the IC50 is 3100 ± 200 nM on HDAC5; > 180000 nM against HDAC1; 4800 ± 1400 nM at HDAC9; > 100000 nM at HDAC2; 37800 ± 1400 nM against HDAC11; 1300 ± 100 nM against HDAC8. Moreover, the half-inhibitory concentration (IC50) against HDAC10 was 14500 ± 1500 nM; against HDAC3/N-CoR2, > 100000 nM. The Ki turned out to be 1680 nM at HDAC5; 2040 nM on HDAC9; 7410 nM on HDAC11; 1030 nM on HDAC8; 6400 nM on HDAC10.
